# Assay results gathered from unrelated publications.
# Compare with care: the assays were run in different laboratories.
# Target: Vascular endothelial growth factor receptor 1 (FLT1, Homo sapiens, UniProt P17948)
SMILES,assay,setting,remaining binding [%]
N[C@H]1CCN(c2nccc(-c3cnn4ncccc34)n2)C1,binding,1 µM,99
O=C(c1ccc(Nc2nccc(-c3cc4ccccc4s3)n2)cc1)N1CCC(N2CCCC2)CC1,"binding, competition with immobilised ligand",1 µM,46
O=C1CCc2cc(Nc3cc(OC4CCOCC4)c([N+](=O)[O-])cc3Cl)ccc2N1,"cell-free assay, competition with immobilised ligand",1 µM,100
C[C@@H](c1ccc(-n2cnc3c(N)ncnc32)cc1)N1CCc2nn(C)c(Cc3ccccc3)c2C1=O,"binding, competition with immobilised ligand",0.1 µM,81
Cc1cnc(Nc2ccc(C(=O)N3CCC(N4CCCC4)CC3)cc2)nc1-c1cc2ccccc2s1,"binding, competition with immobilised ligand",1 µM,4.4
c1cncc(-c2cccc(Nc3nccc(NC4CCCCC4)n3)c2)c1,"binding, competition with immobilised ligand",10 µM,71
CN(C(=O)c1ccccc1)c1cc(N(C)c2ccc3c(c2)CCc2ccc(C(=O)NCCN4CCOCC4)cc2C3=O)ccc1F,"cell-free assay, competition with immobilised ligand",1 µM,85
Cc1cnn2ncc(-c3ccnc(N(C)C)n3)c2c1,binding,1 µM,97
CN([C@@H]1CCc2c(CC(=O)O)c3cc(S(C)(=O)=O)ccc3n2C1)S(=O)(=O)c1ccc(F)cc1,"cell-free assay, competition with immobilised ligand",1 µM,88
COc1cnc(Nc2cccc(S(N)(=O)=O)c2)nc1N1CCN(c2ccccc2)CC1,"binding, competition with immobilised ligand",1 µM,97
COc1ccnn2ncc(-c3ccnc(N(C)C)n3)c12,binding,1 µM,100
O=C(NCc1ncc(C(F)(F)F)cc1Cl)c1ccc2c(c1)C1(CCS(=O)(=O)CC1)[C@@H](C1CC1)N2S(=O)(=O)c1ccc(F)cc1,"cell-free assay, competition with immobilised ligand",1 µM,82
C=CC(=O)N1CCC(C(=O)NCC(=O)N2CCN(c3nc(-c4cnc(N)nc4C(F)F)nc(N4CCOCC4)n3)CC2)CC1,"binding, competition with immobilised ligand",1 µM,99
CN(C)c1ncc(F)c(-c2cnn3ncccc23)n1,binding,1 µM,100
Cc1cc(NC(=O)c2cccc(S(F)(F)(F)(F)F)c2)cc(-n2ccn3nc(-c4cccnc4)cc23)c1,"cell-free assay, competition with immobilised ligand",1 µM,100
O=C(NCC1CCOCC1)c1n[nH]cc1NC(=O)c1c(F)cccc1F,"binding, competition with immobilised ligand",1 µM,90
CS(=O)(=O)c1cc(C2(NC(=O)c3cncc4c3cnn4-c3ccc(F)cc3)CC2)ccn1,"cell-free assay, competition with immobilised ligand",1 µM,100
O=C(NCCCN1CCOCC1)c1ccc(Nc2nccc(-c3cc4ccccc4s3)n2)cc1,"binding, competition with immobilised ligand",1 µM,70
C[C@H]1CCN(c2nccc(-c3cnn4ncccc34)n2)C1,binding,1 µM,100
CCOC(=O)c1cc2cc(-c3cc(C(=O)NCc4ccc(C(=O)O)cc4)nn3C)ccc2[nH]1,"cell-free assay, competition with immobilised ligand",0.1 µM,97
CN(C)c1nccc(-c2cnc3ncccn23)n1,binding,1 µM,100
Nc1ncc2c(n1)-c1c([nH]c3ccc(C#CC4CC4)cc13)CCCC2,"binding, competition with immobilised ligand",1 µM,91
